Experimental data as given in the EternaBench riboswitch data.

Tested on: MS2 coat protein
Test: apparent Kd, MS2 coat protein; higher = weaker binding; RNA-MaP array
In short: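 Binding of fluorescently labeled MS2 coat protein, at 1.5 nM to 3 μM and room temperature, was measured with or without input ligand on designed RNAs transcribed on an Illumina sequencing chip from sequenced DNA templates. Apparent Kd was defined as the median of per-cluster binding-curve fits. No design measured on fewer than 10 clusters was kept.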

[1] = designed as: OFF switch for flavin mononucleotide, no ligand
[2] = ligand present: flavin mononucleotide, designed as: OFF switch for flavin mononucleotide
[3] = designed as: ON switch for flavin mononucleotide, no ligand
[4] = ligand present: flavin mononucleotide, designed as: ON switch for flavin mononucleotide
[5] = designed as: OFF switch for theophylline, no ligand
[6] = ligand present: theophylline, designed as: OFF switch for theophylline
[7] = designed as: ON switch for tryptophan, no ligand
[8] = ligand present: tryptophan, designed as: ON switch for tryptophan

## AAGAAAUUCUCACAUGAGGAUCACCCAUGUCCACACGACUAGAGAAGGGCCUUCUACGUGCACUGGCAGGAUAUCUAACCGGGA
[1]
  apparent Kd: 140 nM
[2]
  apparent Kd: 87.5 nM

## UGCUGCUCGAGAGGAUAUACGAAAUGGAACAUGAGGAUCACCCAUGUAUAUCUCCACAAACAGACGUAGAAGGCACAAUAAGGA
[3]
  apparent Kd: 58.2 nM
[4]
  apparent Kd: 45.8 nM

## GUUAGUCCACGAGGAUAUCGAAAUCGGCCCAGUGAAUUUUCACAUGAGGAUCACCCAUGUCAUAUCGAGAAGGCGUCUGAAAGC
[1]
  apparent Kd: 35.7 nM
[2]
  apparent Kd: 41.9 nM

## CGAUACCAUGGUCAGGAUAUGAAACAGCUGACAUGAGGAUCACCCAUGUGAUAGGCAGGUGGACUUCAGAAGGGACACAUACACCA
[3]
  apparent Kd: 184 nM
[4]
  apparent Kd: 50.2 nM

## UAAUAGAAAGGAUAUACAUAGGUUGGCUAAUGACGUUCCGAACAUGAGGAUCACCCAUGUAGAAGGUUCUGCGU
[1]
  apparent Kd: 12.4 nM
[2]
  apparent Kd: 29.5 nM

## UUAAUUCAGUGCCACAUGAGGAUCACCCAUGUCCAUACUCAAAAGGAUAUAUGCGGUUUCUAAGUAUAGAAGGUUUGUACACGA
[3]
  apparent Kd: 130 nM
[4]
  apparent Kd: 89 nM

## CGCAGACUGUUAGGAUAUGAUACUAACAUGAGGAUCACCCAUGUUUACUCAGUGGAUAAGCAGAGUCAGAAGGAACAUUACGCA
[3]
  apparent Kd: 12.2 nM
[4]
  apparent Kd: 9.29 nM

## UUACAACUAAUGGAUACCAGCCGCGUGCUAGUGGUAGCAUACAUGAGGAUCACCCAUGUCGGCCCUUGGCAGCCACGCCCAUGCU
[5]
  apparent Kd: 14.5 nM
[6]
  apparent Kd: 21.5 nM

## CGCUAACAUGAGGAUCACCCAUGUGAGGAUAUUCGCGGCGGACCGGGCUUUGGCGCUCGAAGAAGGCACAACGG
[1]
  apparent Kd: 12.8 nM
[2]
  apparent Kd: 24.5 nM

## ACAGAAAAUAGAGGAUAUACAAGAACAUGAGGAUCACCCAUGUAAUAACAAUAUGAUCGGUUCAAGAAGAAGGCUAAACAAAAU
[1]
  apparent Kd: 14.2 nM
[2]
  apparent Kd: 12.8 nM

## GAACACCAGAAGAAGGGAGACAUGAGGAUCACCCAUGUUUAAAUACGAAAUAAGGUAAAAGCAACACAGGAUAUUCGGCUCUAC
[3]
  apparent Kd: 22.6 nM
[4]
  apparent Kd: 18 nM

## CAAGACAUGAGGAUCACCCAUGUGGUGUACCGAGGACCGGUACGGCCGCCACUCGUUCAUCGGUCGACAAGCUACCCUUCAAGGU
[7]
  apparent Kd: 24.2 nM
[8]
  apparent Kd: 38.7 nM

## GGAAUGUCAGGAUAUCUAAUUACCCAGAAAGAUAUGGAACCAGAGAAGGGACAUGAGGAUCACCCAUGUAUAAC
[1]
  apparent Kd: 10.2 nM
[2]
  apparent Kd: 12.4 nM

## AGAACCCAAGAGGAUACCAGAACGACAAUCAAAUCUUUUUACAUGAGGAUCACCCAUGUUUUCCCUUGGCAGCCUCAUGCACGAC
[5]
  apparent Kd: 72.1 nM
[6]
  apparent Kd: 60.8 nM

## UAACCAUGCAAAGGAUAUCCAAUACUAUGAGACGGAGAAGGUAGAAACAUGGAGAAUUCCUACAUGAGGAUCACCCAUGUUAGA
[1]
  apparent Kd: 387 nM
[2]
  apparent Kd: 245 nM

## UACAAGCAAGGAUAUACAUGAGGAUCACCCAUGUGGAGAGCCAGCAAAUUCCGGAAAUGUAGAAGGUGCCACAA
[1]
  apparent Kd: 34.4 nM
[2]
  apparent Kd: 32.8 nM

## CUAUACGUAACAUGAGGAUCACCCAUGUUCAGGUGACCAGGAAGAAGGGCUAGCAGAGUAGUUCAGCAGGAUAUUCGAUUAGAC
[1]
  apparent Kd: 38.6 nM
[2]
  apparent Kd: 28.9 nM

## CGCUUGUUCAUAGGAUAUGCUAGGUAACUCAUGGUGAGUUGGGGAACAUGAGGAUCACCCAUGUGGCAGAAGGAUGGCGUUAAU
[1]
  apparent Kd: 65 nM
[2]
  apparent Kd: 55.3 nM

## UGCGUCGUUUAGAAGGGAGUGGCCCAACAUGAGGAUCACCCAUGUGACGCUCAGAAUGUAUUUGCUCAGGAUAUAAAUGUCUUU
[1]
  apparent Kd: 162 nM
[2]
  apparent Kd: 123 nM

## AGCAGAGCCUAGAAGGCAGUGCAGACCGCGCACUGAGGAUAUAGACUUUAAGAUUGUACAUGAGGAUCACCCAUGUUGAGUGGG
[1]
  apparent Kd: 563 nM
[2]
  apparent Kd: 450 nM

## AUAUAAACGCAGAAGGAUCGUUUCCUUUAAAUGAUAGGAUAUGCCAACCUUGACAUGAGGAUCACCCAUGUGUUACUCUGUUUU
[1]
  apparent Kd: 113 nM
[2]
  apparent Kd: 98.2 nM

## CAAAACUGAGGAUAUACAAAGAAAUGGAACAUAGUACAGUAACAUGAGGAUCACCCAUGUAGAAGGCAGGACUA
[1]
  apparent Kd: 6.01 nM
[2]
  apparent Kd: 6.6 nM

## UAAGAAGAUGAGAAGGGCCAAGUAUGAGCCGGGCGAUACAUGAGGAUCACCCAUGUUUCCUAACGGCAGGAUAUCACUUCCUAU
[1]
  apparent Kd: 5.86 nM
[2]
  apparent Kd: 18.8 nM

## ACGAAUGUAGGAUAUACCAGUAGGAGAUGGGUAUCAGCACCACAUGAGGAUCACCCAUGUAGAAGGACACGUGA
[1]
  apparent Kd: 38.4 nM
[2]
  apparent Kd: 40.3 nM

## CAUAUCAAUUCAGGAUAUUCUGUUUAAUACAUGAGGAUCACCCAUGUCCUCCAAAGAUUAGCAAGGAAGAAGGGAAGUAAACAG
[1]
  apparent Kd: 82.2 nM
[2]
  apparent Kd: 69 nM

## AGGGUACAUGAGGAUCACCCAUGUUAGGAUAUGUCCGGUACGGCCGCCGUACCAGGCAACAGAAGGAACACAGC
[1]
  apparent Kd: 30.2 nM
[2]
  apparent Kd: 26.2 nM

## CACAUGAGGAUCACCCAUGUCGCGGUGUGACCGAUACUCGAAUAGGAUAUGCUUGACACUUCGUGGCAGAAGGAUUGAGGUUCG
[1]
  apparent Kd: 76.6 nM
[2]
  apparent Kd: 54.9 nM

## UAAGCACAUCAGAAGGCGCAUUAGUUGAACUUGCGAGGAUAUGAUCUGUCCUCAUCAACAUGAGGAUCACCCAUGUGUCAGCUC
[1]
  apparent Kd: 37.6 nM
[2]
  apparent Kd: 140 nM

## GAUAUACAUGAGGAUCACCCAUGUCCAAAUUAAGUUUUAGUAUAGGAUAUUGACCGCUAGGAUGUCAAGAAGGAUACCCGAGGU
[3]
  apparent Kd: 14.8 nM
[4]
  apparent Kd: 7.52 nM

## CUCUUAGGACAGGAUAUGGAACGCAUGUGUGCUCCAGAAGGGUCUACAUGAGGAUCACCCAUGUUCGGGACGGU
[1]
  apparent Kd: 530 nM
[2]
  apparent Kd: 469 nM

## UAGGACAUGAGGAUCACCCAUGUUGUACGGCGAGGACCGGUACGGCCGCCACUCGAGGCGUAAGUAGUAAAGAAUCUGAUUCAAU
[7]
  apparent Kd: 21.4 nM
[8]
  apparent Kd: 24.1 nM

## GAAUUAGUGUUGGAGGAUAUCCCAUGUCUUACAUGAGGAUCACCCAUGUCCGGACAACGACAAAAGGAGAAGGCCAUCAUCAUGUC
[3]
  apparent Kd: 772 nM
[4]
  apparent Kd: 80.8 nM

## GCAGACAUGAGGAUCACCCAUGUACUUGGGCGAGGACCGGUACGGCCGCCACUCGUAGACUUGACGAGGAAAUGUUCUCGCAGGG
[7]
  apparent Kd: 22.4 nM
[8]
  apparent Kd: 19.1 nM

## AAUCGCCUGGGUCGCAUCCUUGCUCCGGAUACCAGUCAAUAGUUGGACCCUUGGCAGCCGUAGACAUGAGGAUCACCCAUGUAUA
[5]
  apparent Kd: 53.8 nM
[6]
  apparent Kd: 109 nM

## AGUCGUACCAAGAAGGUACCCGGCUAAUGGUGGUAAGGAUAUUGUACGAACCCUAACAUGAGGAUCACCCAUGUCCACAGUGGG
[1]
  apparent Kd: 53.5 nM
[2]
  apparent Kd: 33 nM

## AAUGUGUAAGGAUAUACCGUUCAGUCUCUCCACAAUCGAUGGUAGAAGGUACAUGAGGAUCACCCAUGUGAGGA
[1]
  apparent Kd: 14.9 nM
[2]
  apparent Kd: 15.2 nM

## CGAGUUUGCAAAGGAUAUCGGUUUUGAACAGACCGAGAAGGUUGACUGUACAUGAGGAUCACCCAUGUGUGCUCGAUAUAAAGA
[3]
  apparent Kd: 7.72 nM
[4]
  apparent Kd: 7.04 nM

## GAUCCGCUCGAGAAGGUCGUCGGGCACCGAGUCGAAGGAUAUCGAGAAUGAAGACAUGAGGAUCACCCAUGUGAGGAGCGAUCC
[1]
  apparent Kd: 136 nM
[2]
  apparent Kd: 126 nM

## CUACAUGGGCUCGAUACCAGUCAGCUCUCGCGUCUCUCAGACAUGAGGAUCACCCAUGUUGACCCUUGGCAGCGACGAUGUAGGC
[5]
  apparent Kd: 79.8 nM
[6]
  apparent Kd: 500 nM

## UCCCGAAAGAAGAAGGGUACACCGAGCUGGUAACACAGCAAAACAUGAGGAUCACCCAUGUCUGAACAGGAUAUUCCGCGAGUA
[3]
  apparent Kd: 31.9 nM
[4]
  apparent Kd: 25.5 nM

## CCUUAGUGAGGAUAUGCAUAGCCUUGGCGGCCAGGAGCCAAGCAGAAGGCACAUGAGGAUCACCCAUGUCCGGU
[1]
  apparent Kd: 16.6 nM
[2]
  apparent Kd: 22.8 nM

## GACAUGAGGAUCACCCAUGUUAAAGAUCCCAGCAUGCAACUCAGAAGGCUAAACUGUGGAUAGAAAGAGGAUAUGAGUUUAUAC
[1]
  apparent Kd: 9.62 nM
[2]
  apparent Kd: 9.57 nM

## CGUUACAUAGAGAAGGUUCAUAAGAUCAAAUAACAUGAGGAUCACCCAUGUAUGUAAGCAUGAGGAAAGGAUAUCUACCGCCAG
[3]
  apparent Kd: 144 nM
[4]
  apparent Kd: 70.1 nM

## UUAUCGGUCUCAGGAUAUCAGUAUCACUCAUUAUGAGAAGGGAGACACUCCGGAACAUGAGGAUCACCCAUGUGGGCCUUGGGU
[1]
  apparent Kd: 172 nM
[2]
  apparent Kd: 103 nM

## UCAGAUGUGAAGGAUAUUCCGCGAGCAGCUACGGAAGAAGGUCAAACAUGAGGAUCACCCAUGUGUCUCCCGGG
[1]
  apparent Kd: 14.4 nM
[2]
  apparent Kd: 22.4 nM

## GCUGCCGUCGGUGAAAACUCCCAUGCAGAUACCAGCGCAUUCCGCCGCCCUUGGCAGCUGCAUACAUGAGGAUCACCCAUGUGUU
[5]
  apparent Kd: 84.4 nM
[6]
  apparent Kd: 147 nM

## GUGGGCGCUGAGAAGGACCGGAGACGCCGAUUGGUAGGAUAUCAGAAAGGUGCCGGUGAUUACAUGAGGAUCACCCAUGUAUGG
[1]
  apparent Kd: 22.8 nM
[2]
  apparent Kd: 20.2 nM

## AUAUUGUUUAUAGGAUAUUACACUAAGGUGACAUGAGGAUCACCCAUGUCCUCAACCACACGACUUAAGAAGGAUAAACGUUGG
[1]
  apparent Kd: 46.5 nM
[2]
  apparent Kd: 54.9 nM

## UAGUCAUCGGCAGGAUAUUCGCUAGUAGACUAUGAAGAAGGGCCACGUACCUCACAAACAUGAGGAUCACCCAUGUAUCUGGAC
[1]
  apparent Kd: 39.2 nM
[2]
  apparent Kd: 29 nM

## AUAAUAACAUGAGGAUCACCCAUGUCCUCUUGGCGGCGGCUUAGAAGGUCGACUACUUUUCUUUCGAAGGAUAUAACCUGUUCU
[1]
  apparent Kd: 913 nM
[2]
  apparent Kd: 733 nM

## UGAUUAUACUUUGAGGAUAUACUAGGACUCACAUGAGGAUCACCCAUGUGUGCGGCUAUACGAGCGUAGAAGGCAAAUACUCCGGC
[3]
  apparent Kd: 9.31 nM
[4]
  apparent Kd: 7.91 nM

## CCAGCAUGGCAGACCAUACAUGAGGAUCACCCAUGUAGAAGCUAGGAUAUAAAUGUAACACACUAUUAGAAGGAGCGCUACCUU
[1]
  apparent Kd: 8.55 nM
[2]
  apparent Kd: 6.51 nM

## UGUCACUGUUUGGUUCAAUGAAGAAGAAUUCGAGGACCGGUACGGCCGCCACUCGCUAUGCAACAUGAGGAUCACCCAUGUAAAA
Designed as: OFF switch for tryptophan, no ligand
  apparent Kd: 15.8 nM
Ligand present: tryptophan, designed as: OFF switch for tryptophan
  apparent Kd: 15.3 nM

## AAAAGGUCCGCUACAUGAGGAUCACCCAUGUAAAGGGUAAAUCAGGAUAUGGACGGGAGUCUUAACCAGAAGGGAUUACAGGUC
[3]
  apparent Kd: 31.6 nM
[4]
  apparent Kd: 25.1 nM
